Assay outcomes: PubChem, Sanford-Burnham Center for Chemical Genomics
Scp-1 inhibitor: blocks human Scp-1 phosphatase activity | Recombinant Scp1, phosphopeptide, malachite green phosphate absorbance | inhibition, % at 20 µM | Q9GZU7 | actives 0.88% (n = 340,000) | AID 493091;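 active means inhibition above about 50% at 20 µM, limit read from the data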
Target sequence (Q9GZU7 76-261 limits assumed): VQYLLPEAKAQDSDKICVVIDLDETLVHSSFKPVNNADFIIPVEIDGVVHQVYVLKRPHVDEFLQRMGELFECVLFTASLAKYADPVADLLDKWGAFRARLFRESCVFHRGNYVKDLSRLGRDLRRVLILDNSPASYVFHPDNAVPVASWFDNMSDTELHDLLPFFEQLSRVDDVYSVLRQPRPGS
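Test system: SCP-1 catalytic domain; Buffer or medium: Acidic Tris acetate buffer with magnesium and detergent; Also added: Phosphorylated 17-residue peptide substrate; Compound: single 20 µM dose, 1% DMSO; Schedule: enzyme reaction 45 min at room temperature, colour 5 min, stabilisation 30 min; Signal: Phosphate-binding colour reagent, absorbance read at 630 nm.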
STEP inh: STEP (human) phosphatase inhibition; actives 0.25% (n = 360,000); recombinant STEP, OMFP fluorogenic substrate, fluorescence; inhibition, % at 20 µM; P54829;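 active means inhibition at 20 µM, scaled per plate between control wells, above about 37%, limit read from the data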
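Assay system: isolated STEP enzyme / Timing: 20 min at room temperature, dark / Doses: 20 µM, 1% DMSO / Technique: fluorescence intensity, excitation 480 nm, emission 540 nm / Reagent: fluorogenic phosphatase substrate OMFP at 25 µM final / Measure: percent inhibition scaled to no-enzyme and uninhibited-enzyme controls, plate-pattern corrected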
DNMT1 block: DNMT1 (human) enzyme inhibition; P26358; DNMT1 molecular beacon, Hinp1I cleavage, fluorescence; inhibition (reported as % activation of signal), % at 10 µM; actives 0.83% (n = 360,000); AID 588458; in the data active means inhibition above about 50%
LMPTP inh: LMPTP (human) inhibition; AID 651560; actives 0.22% (n = 360,000); recombinant LMPTP-A, OMFP fluorogenic substrate, fluorescence intensity; P24666; inhibition, % at 20 µM;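 active means compounds that cut the enzyme signal by at least half of the control window in the single-dose screen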
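test system = LMPTP-A | amount = 0.625 nM LMPTP-A final | reagent = fluorogenic phosphatase substrate OMFP at 400 µM final | incubation = 50 min at room temperature | benchmarks = no-enzyme low control, uninhibited high control | medium = Bis-Tris pH 6.0, DTT, detergent | signal = fluorescence intensity of OMFP turnover product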
SUMO1-SIM PPI: SUMO1-SIM interaction modulation. SUMO1 binding to a labelled peptide, TR-FRET, 1 h. actives 0.33% (n = 360,000). inhibition, % at 20 µM; in the data active means inhibition above about 37%
Target sequence (P63165 whole entry, looked up): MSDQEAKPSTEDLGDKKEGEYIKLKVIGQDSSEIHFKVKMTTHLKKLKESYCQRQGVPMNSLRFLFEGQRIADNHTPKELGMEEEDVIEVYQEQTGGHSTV
CSN deneddyl inh: blocks human CSN-mediated cullin deneddylation. Purified CSN, SCF-Nedd8-OG deneddylation, fluorescence polarization. AID 651999. Q92905. actives 0.38% (n = 360,000). inhibition, % at 12.5 µM;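 active means pattern-corrected inhibition above about 35%, with an unprinted fluorescence ratio check between 0.5 and 1.5, limit read from the data, passing the limit was not always enough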
Target sequence (Q92905 whole entry, looked up, one chain of several): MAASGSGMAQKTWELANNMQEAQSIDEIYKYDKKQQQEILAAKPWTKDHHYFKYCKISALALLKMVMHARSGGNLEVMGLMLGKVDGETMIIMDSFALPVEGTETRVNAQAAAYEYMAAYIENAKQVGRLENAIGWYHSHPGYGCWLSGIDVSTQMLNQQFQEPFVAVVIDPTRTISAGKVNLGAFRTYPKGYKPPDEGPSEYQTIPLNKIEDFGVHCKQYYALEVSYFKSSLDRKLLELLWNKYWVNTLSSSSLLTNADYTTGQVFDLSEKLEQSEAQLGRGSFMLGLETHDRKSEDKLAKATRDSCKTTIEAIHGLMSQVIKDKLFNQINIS
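Test system: purified human Csn5 enzyme expressed in HEK293T cells. Amount: 0.24 nM enzyme. Reagent: SCFSkp2-Nedd8OG substrate at 10 nM final. Schedule: 90 min incubation of compound, enzyme and substrate at room temperature. Detection: fluorescence polarization. Read-out: % inhibition of substrate cleavage by Csn5.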
Scp-1 conf: Scp-1 (human) inhibition, single-dose confirmed; shares compounds with Scp-1 inhibitor; recombinant SCP-1 catalytic domain, phosphate release, malachite green absorbance; inhibition, % at 20 µM; actives 61% (n = 2,500); AID 540281
MG interference: counter-screen for Scp-1 inhibitors: colorimetric interference; apparent inhibition (interference), % at 20 µM; 2,500 tested, under 10 active; AID 540313; shares compounds with Scp-1 inhibitor; Colorimetric interference counterscreen, malachite green absorbance 630 nm;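 further: compounds added after enzyme reaction finished so only phosphate colour detection is probed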
Scp-1 Tm shift: Scp-1 (human) binding by thermal shift; Recombinant SCP1, Sypro Orange thermal shift Tm; AID 540329; thermal shift relative to vanadate control, % at 40 µM; actives 25% (n = 1,500); shares compounds with Scp-1 inhibitor;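 active means substances whose mean melting-temperature shift, as a percentage of the reference inhibitor's shift, reaches about 5.3%, limit read from the data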
Of the large screens only hits and unclear results are named; the others gave an inactive call (follow-up assays come after a bar, where shown). Compounds with a hit are over-represented: about 2% of the library has one in this group of screens.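 How the source made its calls, unless noted: active means inhibition of at least 30% at 20 µM; inactive means the rest.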

CC(C)=C(NC(=O)c1ccccc1)C(=O)Nc1cccc(C)c1	none
CCOC(=O)Cn1c2[n+](c3ccccc31)CC(O)CS2 (stereo not drawn)	Scp-1 inhibitor 101.7 | Scp-1 conf 91.2 | MG interference inactive | Scp-1 Tm shift inactive
C1=CC2=NC34CCCCC3CC3=C(CCCC3)N4C2=CC1=NC1CCCCC1 (stereo not drawn)	Scp-1 inhibitor 68 | Scp-1 conf inactive | MG interference inactive
O=C(NNC(=O)c1cccs1)c1ccc(Cl)c(S(=O)(=O)N2CCCC2)c1	none
Cn1c(SCC(=O)N/N=C/C=C/c2ccco2)nc2ccccc21	Scp-1 inhibitor 73.3, DNMT1 block 57.0 | Scp-1 conf 62.3 | MG interference inactive | Scp-1 Tm shift inactive
CC(C(=O)NCCC1=CCCCC1)c1ccc([N+](=O)[O-])cc1 (stereo not drawn)	none
O=C(O)CCNc1ccc(Cl)cc1	Scp-1 inhibitor 51.7 | Scp-1 conf 43.1 | MG interference inactive | Scp-1 Tm shift inactive
Cc1ccc(C(=O)N/C(=C\c2ccco2)C(=O)NCCN2CCOCC2)cc1	Scp-1 inhibitor 75.2 | Scp-1 conf inactive | MG interference inactive
COc1cc(C2c3c([nH]c(=O)[nH]c3=O)Nc3ccc4ccccc4c32)cc(OC)c1OC (stereo not drawn)	CSN deneddyl inh 66.2
Cc1cccc(Nc2n[nH]c(=S)s2)c1C	Scp-1 inhibitor 60 | Scp-1 conf inactive | MG interference inactive
O=C(COC(=O)c1cncc(Br)c1)NCc1ccc(F)cc1	none
COc1cccc(-c2nnc3sc(-c4ccccc4)nn23)c1	none
CCN(CC)C(=O)CSc1nc2ccccc2c(=O)n1-c1cccc(OC)c1	none
CCOc1nc(Nc2ccc(OC)cc2)nc(OCC)n1	Scp-1 inhibitor 66.9 | Scp-1 conf inactive | MG interference inactive
O=C(COC(=O)/C=C/c1ccccc1[N+](=O)[O-])NC1CCS(=O)(=O)C1 (stereo not drawn)	none
COc1ccc(C2(C(=O)Nc3ccc(C)cc3)CCOCC2)cc1	none
CC(=O)c1c(C(=O)O)[nH]c(C(=O)O)c1C	none
O=C(Nc1cccc(C(=O)N2CCCC2)c1)C1CC1	none
Cc1ccc(C(=O)NCCN2CCNC2=O)cc1	none | Scp-1 conf inactive | MG interference inactive
O=C(O)/C=C/c1cnc2ccccc2c1	Scp-1 inhibitor 55 | Scp-1 conf inactive | MG interference inactive
Cn1c(=O)c(=O)n(C)c2cc(S(=O)(=O)CCC(=O)NCc3ccccc3)ccc21	Scp-1 inhibitor 71.4 | Scp-1 conf inactive | MG interference inactive
CCn1c(SCC(=O)Nc2cc(Cl)ccc2OC)nnc1C1CC1	none
CC1(C(=O)OCC(=O)Nc2ccc3ccccc3c2)CC1(Cl)Cl (stereo not drawn)	none
CC(C)CC1NC(=O)N(CC(=O)N2c3ccccc3NC(=O)C2(C)C)C1=O (stereo not drawn)	none
CCN(CC)c1ccc2c(c1)C(=O)N(C)C2=O	none
O=C(CCCCn1c(=S)[nH]c2ccsc2c1=O)NCc1ccc2c(c1)OCO2	Scp-1 inhibitor 59 | Scp-1 conf inactive | MG interference inactive
O=C(CSc1ncn(-c2ccccc2)n1)Nc1nc2c(s1)CCCC2	Scp-1 inhibitor 78.8 | Scp-1 conf 63.9 | MG interference inactive | Scp-1 Tm shift inactive
CC1CCCN(C(=O)CSc2nnc3ccccn23)C1 (stereo not drawn)	none
O=C1CSC(c2ccccc2[N+](=O)[O-])N1CCc1ccccc1 (stereo not drawn)	none
Nc1ccc(C(=O)NN2C(=O)[C@H](Cl)C2c2ccc(Cl)cc2)cc1 (stereo partly drawn)	none
O=C(Cc1ccc(S(=O)(=O)N2CCOCC2)s1)NCC1CCCCC1	none
Cc1nc(C(=O)O)cc2c1[nH]c1ccccc12	none
COc1ccc(Br)cc1C(=O)N/N=C/c1ccc2c(c1)n(C)c(=O)n2C	none
CC(C)CCNC(=O)C1CCN(S(=O)(=O)c2ccc3nc4c(c(C(=O)O)c3c2)CCCCC4)CC1	none
C=C1c2cccc(OC)c2O[C@H](C(=O)OCC)[C@@H]1CC(CC)CCCC (stereo partly drawn)	Scp-1 inhibitor 94 | Scp-1 conf 34 | MG interference inactive | Scp-1 Tm shift inactive
Cc1ccc(CNC(=O)CN(C)S(=O)(=O)c2ccc3c(c2)n(C)c(=O)c(=O)n3C)cc1	none | Scp-1 conf inactive | MG interference inactive
CCOC(=O)C1C(C(C)=O)=C(c2ccccc2)c2ccccc2N1S(=O)(=O)C(F)(F)F (stereo not drawn)	Scp-1 inhibitor 88.3 | Scp-1 conf inactive | MG interference inactive
Nc1ccc2cccc(O)c2c1	Scp-1 inhibitor 56 | Scp-1 conf 54 | MG interference inactive | Scp-1 Tm shift 13
COc1ccccc1NS(=O)(=O)c1cccc(C(=O)NCC(c2ccc(F)cc2)N2CCOCC2)c1 (stereo not drawn)	none
O=C(O)CN1C(=O)/C(=C2\C(=O)N(Cc3ccccc3Cl)c3ccccc32)SC1=S	Scp-1 inhibitor 82.5, STEP inh 52.4 | Scp-1 conf 61.7 | MG interference inactive | Scp-1 Tm shift 15.9
COc1ccc(/C=C/C(=O)NCC(=O)N=Nc2c(O)[nH]c3ccc([N+](=O)[O-])cc23)cc1	Scp-1 inhibitor 67.9 | Scp-1 conf inactive | MG interference inactive
O=C(O)C(O)Cc1c[nH]c2ccccc12 (stereo not drawn)	none
Cc1ccc(C(=O)NNC(=O)c2ccc3ccccc3c2O)cc1	Scp-1 inhibitor 75 | Scp-1 conf 56 | MG interference inactive | Scp-1 Tm shift inactive
Cc1nn(CC(=O)NCc2cccs2)c(=O)c2nn(-c3ccccc3)c(C)c12	Scp-1 inhibitor 51 | Scp-1 conf inactive | MG interference inactive
O=C(O)c1ccc(COc2ccccc2/C=C2\NC(=O)N(Cc3ccccc3)C2=O)cc1	none
